experiment: Toxicity liver stage against HepG2, at 10uM; type: cell-based; parameters: test concentration 10 uM, cell line HepG2-A16-CD81EGFP; settings: human, HepG2-A16-CD81EGFP cells; read-out: INHIBITION
Method in brief: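 Uninfected HepG2-A16-CD81EGFP cells, 3 × 10^3 per well, 1536-well, plated on prespotted compound at 10 μM final, parasite-free screening media added to match infected plates; puromycin 10 μM positive, DMSO 0.5% negative; run in parallel with 48 h PbLuc assay at 37 °C, 5% CO2; viability by CellTiter-Glo luminescence, normalized to controls.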

Compound | cytotoxicity at 10 µM
CCn1cc(S(=O)(=O)Nc2nc3c(s2)CCCC3)cn1 | 6.33%
Cc1cc2nc(C(C)C)cc(N3CCN(S(N)(=O)=O)CC3)n2n1 | -11.3%
COc1cc(C)nc(N2CCN(C(=O)c3ccccc3C)CC2)n1 | -2.18%
Cc1nc2ccc(C(=O)N3CCn4c(C)nnc4C3)cc2nc1C | -6.2%
O=C(C1CNCCN1C(=O)CCOc1ccccc1)N1CCOCC1 (stereo unspecified) | 0.311%
O=C(NC1CCCN(c2ccc(OC(F)F)cc2)C1)c1c[nH]nn1 (stereo unspecified) | 24.8%
COC(=O)CNC(=O)C(C(C)C)n1cnc2cc(F)c(F)cc21 (stereo unspecified) | 2.76%
c1cnc(-c2nn3c(CN4CCCCC4)nnc3s2)cn1 | 5.31%
CS(=O)(=O)N1CC[C@]2(O)CCN(c3ccnc(N)n3)C[C@@H]2C1 | 21%
CC1CCN(CC2CCCN(C(=O)Nc3ccccn3)C2)CC1 (stereo unspecified) | -9.85%
Cc1nccn1-c1nccnc1C1CCCN(C2CCCC2)C1 (stereo unspecified) | -0.55%
CCOCC(=O)NC1(c2nc(C)cs2)CCCC1 | -12.7%
CCOCCn1c(=O)[nH]c2cc(C(=O)N(C)Cc3ccno3)ccc21 | -1.79%
Cc1ncsc1C(=O)NCCNC(=O)Cc1cccc(F)c1 | -0.0716%
CC(C)c1noc(CCC(=O)Nc2cc(F)ccc2F)n1 | -15.4%
Cc1nc(N(C)C)ncc1C(=O)NCCc1csc(-c2ccncc2)n1 | 1.39%
CC(C)C(=O)N1CCCC(Cc2ncccn2)C1 (stereo unspecified) | -2.49%
Cc1nn(C(C)C)c2cnn(CC(=O)N3CCN(C)CC3)c12 | 9.51%
COC(C)(C)CNC(=O)C1CCC(=O)N(C2CCCC2)C1 (stereo unspecified) | -6.52%
CN(C)CC1(O)CCCN(c2ccnc3c(C(F)(F)F)cccc23)C1 (stereo unspecified) | -4.55%
c1cnc(NC2COC3(CCN(Cc4nccs4)CC3)C2)cn1 (stereo unspecified) | -79.9%
Cc1ncsc1-c1nnc(C2CCN(Cc3cccc(F)c3F)CC2)o1 | -15.8%
Cc1cc(C[C@@H]2COC[C@H]2NCc2ccc(C(C)C)cc2)on1 | -30.4%

Compound | cytotoxicity at 10 µM
COCCn1ccnc1CN1CCc2[nH]cnc2C1c1ccccn1 (stereo unspecified) | -3.3%
Cc1nc(COCC2CN(C(N)=O)Cc3nccn3C2)cs1 (stereo unspecified) | 5.3%
Cc1nn(-c2ccccc2)nc1C(=O)NCC(c1ccco1)N(C)C (stereo unspecified) | 6.51%
O=S(=O)(CCCNCCn1cccn1)c1ccccc1 | 5.96%
CCOc1ccc(NS(=O)(=O)c2cc(C)c(C(=O)O)s2)cc1F | -3.24%
Cc1ccc2cc(CN(C)Cc3ccccn3)c(=O)[nH]c2c1 | 3.08%
O=C(NCC1CC1)C1CCC2(CCN(C(=O)c3ccco3)CC2)O1 (stereo unspecified) | 5.91%
CN(Cc1ccco1)Cc1ccccc1CNC(=O)c1ccncc1 | -9.87%
CCC(=O)N1CCC(Cc2cc(Nc3ncccn3)ncn2)CC1 | -4.05%
CCc1ccc(C2CCCCCN2C(=O)CNC(=O)C2CC2)o1 (stereo unspecified) | -7.25%
CSCC(=O)N1CCc2c(cnc(C)c2-c2noc(-c3ccco3)n2)C1 | 2.93%
Clc1cc(Cl)cc(OCCN2CCC(n3cncn3)CC2)c1 | 10.8%
O=C(NCCNCc1cccc2c1OCCCO2)C1CCCC1 | 8.08%
CC(C)OCCCNC(=O)c1cccnc1N1CCOCC1 | 10.5%
CNC(=O)c1sc2ccccc2c1C1CCN(c2nc(C)cc(C)n2)C1 (stereo unspecified) | 4.93%
NCc1n[nH]c(=O)n1-c1cccc(Cl)c1Cl | -0.994%
Cn1cc(-n2cc3nc(N4CCOCC4)[nH]cc-3c2=O)cn1 | 7.36%
Cc1ccc(S(=O)(=O)N2CC(C)Oc3ncccc32)c(C)c1 (stereo unspecified) | 5.35%
COc1ccnc(N2CCC3(CCCN(C(C)C)C3=O)C2)n1 (stereo unspecified) | -8.7%
O=C(C1CCCCC1)N1CCC2(CC1)CNCc1ccccc12 | -6.13%
Cc1noc(C)c1CC(=O)N1CCCN(C)c2ccc(Cl)cc21 | 9.71%
CC(O)(CNC(=O)c1c(F)cccc1Cl)c1ccco1 (stereo unspecified) | 2.22%
Cc1nn(C)c(C)c1C1CCCN1C(=O)c1ccc(Cl)o1 (stereo unspecified) | -5.15%

Compound | cytotoxicity at 10 µM
Cn1ccnc1CN1CCCC1CCc1ccccc1 (stereo unspecified) | 13.8%
CN(CCc1ccccc1)Cc1c(C2CCOCC2)[nH]c2ncccc12 | 4.21%
COC(=O)CNC(=O)C(C)Oc1ccccc1C(F)(F)F (stereo unspecified) | 6.08%
O=C(NCc1cnn2cccnc12)c1cccc(CC2CCNCC2)c1 | -44.5%
CC(=O)N(Cc1ncc(C)o1)C1CCN(Cc2csc(C)n2)C1 (stereo unspecified) | -15.8%
Cc1oc(C(=O)O)cc1S(=O)(=O)Nc1cc(Cl)ccc1F | -12%
Cc1nc(C)c(CC(=O)N2C[C@H]3CC[C@@H](C2)N(CC2CC2)C3)s1 | -1.59%
O=c1c2cccc(F)c2ncn1CCN1CCNCC1 | -0.812%
CC(C)CC(=O)N1CCCn2cnc(CNS(C)(=O)=O)c2C1 | -1.22%
CCN(CC)S(=O)(=O)N1CCCC(c2ccc(C(=O)O)cc2)C1 (stereo unspecified) | -7.27%
Cn1cc(-c2nnn3c2COC(CNC(=O)c2cccs2)C3)cn1 (stereo unspecified) | 3.31%
CCN(Cc1cccc(C(=O)Nc2c(C)cnn2C)c1)[C@H]1COC[C@@H]1O | -1.58%
O=S1(=O)NC2(CCCN(Cc3ccc(F)cc3)C2)COc2ccccc21 (stereo unspecified) | 7.63%
CC[C@H]1CN(C(=O)c2cccc(-n3cnnc3)n2)CC[C@@]1(C)O | 3.66%
Cc1ccc(CN(CCN(C)C)C(=O)Nc2ccc(C)c(C#N)c2)s1 | 5.57%
COc1ccc(CN2CCC3(CC(=O)N(c4cncnc4)C3)C2)cc1 (stereo unspecified) | 4.53%
Fc1ccccc1CN(CCCn1ccnc1)CC1CCOC1 (stereo unspecified) | 8.68%
CN(C)Cc1nc2c(o1)CN(C(=O)NCc1cccc(F)c1)C2 | 5.32%
CCc1ncc(C(=O)N2CC(N3CCCCC3)C2)cn1 | -4.68%
N#Cc1c(SCCN2CCCCC2)sc2c(O)cc(O)nc12 | -13.1%
CCn1cc2c(n1)C(COC)CN(Cc1ccoc1)C2 (stereo unspecified) | 7.89%
Cc1c(CS(C)(=O)=O)cccc1NCC1CCCCC1 | -8.98%
CC(C)NC(=O)[C@H]1CN(Cc2ccccc2)C[C@@H]1C(=O)c1ccccc1 | 7.84%

Compound | cytotoxicity at 10 µM
CC(C)OCc1ncn2c1CN(Cc1cccs1)CCC2 | 8.44%
CC(C)(C)c1cc(NC(=O)CN2CCC(N3CCNC3=O)CC2)on1 | -2.05%
NC(=O)c1ccc(N2CCCCC2)c(NC(=O)c2ccc(Br)cc2)c1 | 11.1%
CSC(C)CC(=O)N1CCC(n2ccnn2)CC1 (stereo unspecified) | -47.9%
COCCCN1CCCC2(CCN(S(=O)(=O)c3cccnc3)C2)C1=O (stereo unspecified) | 8.21%
CCC1=N[C@@]2(CC[C@@H]3CN(Cc4ccc(Cl)cc4)C[C@@H]32)C(=O)N1 | 3.6%
Cc1nc(C)c(C(=O)N2CCc3nc4sc(C)cc4c(=O)n3CC2)o1 | -9.31%
CSCCC(NC(=O)C1CC1)C(=O)N(C)Cc1ccsc1 (stereo unspecified) | -3.96%
CS(=O)(=O)N1CCN(CC(O)COc2ccc(F)cc2)CC1 (stereo unspecified) | 6.11%
O=C(O)c1nnn(-c2ccc(Cl)c(C(F)(F)F)c2)c1-c1ccncc1 | 8.63%
O=S(=O)(c1cccs1)N1CCCn2cnc(CO)c2C1 | 5.89%
O=C1N[C@H]2OCCC[C@H]2[C@H](c2ccccc2C(=O)O)N1 | 2.62%
Cc1nc(C2CCCN(C(=O)CO)C2)cc(N2CCOCC2)n1 (stereo unspecified) | -12.9%
CS(=O)(=O)NCC1Cc2ccccc2O1 (stereo unspecified) | 2.01%
O=C(NCc1c(F)cccc1F)C1CN(C(=O)c2cnccn2)C1 | -12.2%
CN(Cc1noc(C2CC2)n1)C1CCN(Cc2nnc(C3CC3)o2)C1 (stereo unspecified) | -5.28%
O=C1CN(Cc2ccc3ccccc3n2)CCN1C1CCCC1 | -3.45%
CC(C)CN1CCc2[nH]cnc2C12CCN(C(=O)c1cnn(C)c1)CC2 | -4.68%
O=C(Nc1nc2c(s1)CN(S(=O)(=O)C1CC1)CC2)Nc1ccccc1F | -1.34%
Cc1cc(CN2C[C@H]3CCC[C@@]3(COCC(=O)N3CCCC3)C2)no1 | 8.31%
CN(C)S(=O)(=O)N1CCC(Oc2ccc(C#N)cc2)CC1 | 3.96%
Cc1nnc2n1CCN(CCOc1ccccc1)C2 | 2.24%
CCc1nnc2n1CCN(C=C1NN=C(c3occc3C)O1)C2 | -10%

Compound | cytotoxicity at 10 µM
O=C(CCc1cccs1)N1CCCC1c1noc(C2CC2)n1 (stereo unspecified) | -4.87%
CN(C)CCCNC(=O)C(c1cccc(F)c1)N(C)C (stereo unspecified) | -4.58%
CN(C)S(=O)(=O)c1ccc2c(c1)N(Cc1nccn1C)CC2 | -3.42%
COc1cccc(COCC(=O)N2CCN(S(C)(=O)=O)CC2)c1 | -10.7%
Cc1nc(CN2CCC(c3nc4ccccc4n3C)CC2)co1 | 13.5%
COC(=O)c1cccn1C1CCN(C(=O)c2ccc(C)cc2O)CC1 | -6.97%
O=C(C1CCCO1)N1CCCn2c(nnc2Cn2cccn2)C1 (stereo unspecified) | 16.6%
CC(Cc1cnccn1)NC(=O)c1cccc(CC2CCNCC2)c1 (stereo unspecified) | -9.37%
O=c1cc(Cn2ccnc2)nc2n1CCCN(Cc1cccs1)C2 | 0.312%
CSCC(C)(O)CNC(=O)Nc1cc(C)cc(C)c1 (stereo unspecified) | -3.24%
Cc1nn(CC(=O)N2CCN(Cc3cnn(C)c3C)CC2)cc1Br | -7.55%
Cc1nnc(Nc2cccc(C3CCCN(Cc4ncc[nH]4)C3)n2)s1 (stereo unspecified) | -5.5%
O=C(Cc1cccs1)Nc1cnn(C2CCOC2)c1 (stereo unspecified) | -7.86%
COc1cccc(CN2CC[C@H]3[C@@H](C2)[C@H](c2ccsc2)CN3C(C)=O)c1 | -5.61%
CC(C)(O)CCc1cccc(C(=O)NCC2COCCO2)c1 (stereo unspecified) | -6.38%
O=C(NCC1CC1)c1cc2c(s1)CCN2C(=O)c1ccc(F)cc1 | 2.55%
CC(C)NC(=O)C1CCc2nnc(CNC(=O)C3CC3)n21 (stereo unspecified) | 4.9%
Cc1ccc(S(=O)(=O)N2CCC(Oc3ccccn3)CC2)c(C)c1 | 26.3%
CC(C)CC(=O)N1CCCn2cnc(CN3CCCC3=O)c2C1 | -6.42%
